The list is not random: actives were taken first. Their share in the collection is about 2.3%.
NR2E3 ag-1: NR2E3 agonists in two-hybrid cells, primary screen, cell-based, luminescence, CHO-S, Gal4-NCOR/VP16-NR2E3. luciferase. AID 602229, 2012. 0.35% of 360,000 active. inhibition of corepressor binding, % at 3.98 µM. Photoreceptor-specific nuclear receptor (Homo sapiens), Q9Y5X4;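 active = inhibition above the mean of all tested compounds plus 3 SD, cut at about 70% in these data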;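 note: 0% = DMSO with NR2E3 transfected cells and 100% = cells lacking NR2E3 construct; higher means lower luciferase signal from less NR2E3 corepressor binding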
CHT block: inhibitors of human choline transporter CHT; AID 488975, 2010; B-score at 10 µM; CHT-expressing cells, membrane potential dye, choline response; active compounds read low; High affinity choline transporter 1 (Homo sapiens), Q9GZV3; 0.86% of 310,000 active;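 active = B-score over 3 SD under the library average, and starting fluorescence ratio not unusually high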;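 note: choline stimulus applied at its EC90 after an EC20 pre-addition; B-score computed on integrated fluorescence ratio after choline addition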
NR2E3 ag-2: inhibitors of NR2E3-RetCOR corepressor binding, primary screen, NR2E3 agonist project, biochemical, TR-FRET, GST-NR2E3, biotin-RetCOR; Photoreceptor-specific nuclear receptor (Homo sapiens), Q9Y5X4; 1536-well; inhibition of corepressor binding, % at 4.78 µM; 0.12% of 320,000 active; AID 2300, 2010;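 active = percent inhibition above the cutoff of mean plus 3 SD of all tested compounds, set per screening campaign, cut at about 20% in these data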;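 note: 0% = DMSO wells and 100% = biotin wells as full block of FRET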
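Test system: GST-NR2E3 and biotin-RetCOR proteins | Quantity: 1.35 nM GST-tagged NR2E3 final | Medium: Tris pH 7.5 | Also added: 7 nM biotin-RetCOR | Dosing: Compound at 4.8 µM, single dose | Timing: 5 h at 4 °C | Detection: Time-resolved FRET | Read-out basis: Percent inhibition | Benchmarks: Biotin wells as high control, 0.6% DMSO wells as low control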
CHT allo act: CHT positive allosteric modulators, primary screen, cell-based, membrane potential dye, choline EC20. High affinity choline transporter 1 (Homo sapiens), Q9GZV3. CHT-expressing cells; active compounds read high; LV-AA mutant CHT in HEK293 cells. B-score at 10 µM. 0.49% of 310,000 active;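 active = initial fluorescence not abnormally high and integrated response B-score, plate-corrected, over 3 SD above library mean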
NR2F2 inh: NR2F2 transcriptional activity inhibitors, primary screen, cell-based, luciferase reporter, HEK293T, luminescence; COUP transcription factor 2 (Homo sapiens), P24468; HEK293T NGFI-A luciferase reporter; inhibition, % at 8.6 µM; 0.7% of 370,000 active; AID 686940, 2013;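 active = inhibition above a per-plate cutoff, mean inhibition of test wells between control levels plus 3 SD, cut at about 38% in these data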;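 note: cells cotransfected with COUP-TFII expression vector driving the NGFI-A reporter; 0% = median of COUP-TF2 test wells and 100% = reporter-only cells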
GalR3 antag: GalR3 antagonists in HEK293 cells, primary screen, cell-based, fluorescence readout; HEK293 GalR3-CNG cAMP membrane potential fluorescence; galR3 body fused to GalR1 C-terminus; inhibition, % at 3 µM; 0.44% of 360,000 active; AID 651719, 2012;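 active = inhibition above the screen-wide average plus 3 SD, cut at about 13% in these data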;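 note: forskolin and galanin both at EC90 stimulate the cells; cAMP rise reported by CNG channel membrane potential dye signal; 0% = forskolin plus galanin with DMSO and 100% = forskolin alone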
Target sequence (O60755 1-299 limits assumed): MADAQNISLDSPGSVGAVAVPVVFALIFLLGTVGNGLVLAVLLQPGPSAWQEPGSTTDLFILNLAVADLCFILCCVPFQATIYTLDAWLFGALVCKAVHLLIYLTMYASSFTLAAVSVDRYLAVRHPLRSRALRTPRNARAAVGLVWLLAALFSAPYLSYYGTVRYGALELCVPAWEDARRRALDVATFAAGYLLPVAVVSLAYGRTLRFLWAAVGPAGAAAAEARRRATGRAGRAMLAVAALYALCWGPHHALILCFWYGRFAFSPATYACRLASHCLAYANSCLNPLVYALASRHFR
Gal4-VP16 ctr: Gal4-VP16 luciferase reporter inhibitors, counter-screen for COUP-TFII antagonist project, cell-based, luminescence, HEK293 | AID 687007, 2013 | shares compounds with NR2F2 inh | inhibition, % at 8.5 µM | 25% of 2,500 active; in the data active = inhibition above about 13%
COUP-TFII conf: NR2F2 transcriptional activity inhibitors, confirmation, cell-based, luciferase reporter, HEK293, triplicate | shares compounds with NR2F2 inh | HEK293 NGFI-A luciferase reporter, luminescence | inhibition, % at 8.5 µM | 45% of 2,500 active | AID 687008, 2013;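 active = mean inhibition over three repeats above a set limit taken from the earlier primary screen, cut at about 38% in these data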;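 note: 100% = cells given the luciferase reporter alone without the COUP-TF2 vector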
Active calls of the source: *; ! = a repeat was not active.

`CCOCCOC(=O)c1[nH]c2c(c1C)C(=O)CC(c1ccccc1)C2` (stereo not given) gave NR2E3 ag-1 23.1, CHT block inactive, NR2E3 ag-2 1.4, CHT allo act inactive, NR2F2 inh -64.3 and GalR3 antag 3.1.
`COC(=O)c1ccc2nc(Nc3nc4ccc(F)cc4s3)sc2c1` gave NR2E3 ag-1 27.2, CHT block inactive, NR2E3 ag-2 -0.7, CHT allo act inactive, NR2F2 inh 52.5*, GalR3 antag -3.7, Gal4-VP16 ctr -9.9 and COUP-TFII conf 57.6*.
O=C1NC(Cc2ccc(O)cc2)c2nc3ccc(Cl)cc3c(=O)n2-c2cc3ccccc3cc21 (stereo not given) was read as NR2E3 ag-1 -21.4, NR2F2 inh 40.6*, GalR3 antag -6.5, Gal4-VP16 ctr 0.4 and COUP-TFII conf 3.1.
CC[n+]1ccccc1/C=C/c1ccc(N(C)C)cc1 was read as NR2E3 ag-1 -6.6, NR2F2 inh 66.0*, GalR3 antag -3.6, Gal4-VP16 ctr 0.6 and COUP-TFII conf 50.1*.
CCC1CCCCN1C(=O)n1ncc(C(O)(c2ccccc2)c2ccccc2)n1 (stereo not given) was read as NR2F2 inh 49.9*, Gal4-VP16 ctr -4.2 and COUP-TFII conf 42.7*!.
Screening COc1ccc(O)c(/C=N/NS(=O)(=O)c2ccc(C)cc2)c1 returned NR2E3 ag-1 -25.5, CHT block inactive, NR2E3 ag-2 6.4, CHT allo act inactive, NR2F2 inh -37.3 and GalR3 antag -10.9.
For COC(=O)c1ccc2nc(NC(=O)C(C)(C)C)sc2c1 the results were NR2E3 ag-1 -16.8, CHT block inactive, NR2E3 ag-2 2.4, CHT allo act inactive, NR2F2 inh 66.4*, GalR3 antag -6.2, Gal4-VP16 ctr -75.3 and COUP-TFII conf 35.1.
CC(=O)NC1C(=O)N(Cc2ccccc2)c2ccc(Br)cc21 (stereo not given) was read as NR2E3 ag-1 -9.0, CHT block inactive, NR2E3 ag-2 -2.4, CHT allo act inactive, NR2F2 inh 37.8*, GalR3 antag -4.2, Gal4-VP16 ctr 1.4 and COUP-TFII conf 12.7.
`COc1ccccc1N(/N=C1\Sc2ccccc2C1=O)C(C)=O` gave NR2E3 ag-1 -16.2, CHT block inactive, NR2E3 ag-2 -2.1, CHT allo act inactive, NR2F2 inh 38.9*, GalR3 antag -1.4, Gal4-VP16 ctr -20.7 and COUP-TFII conf 33.1.
`CN(C)S(=O)(=O)c1ccc(C(=O)NC2CCCc3ccccc32)cc1` (stereo not given) gave NR2E3 ag-1 0.8, CHT block inactive, NR2E3 ag-2 0.5, CHT allo act inactive, NR2F2 inh 63.3*, GalR3 antag 0.8, Gal4-VP16 ctr -2.8 and COUP-TFII conf -2.4.
`CCOC(=O)[C@@]12CCCC3=C1N(CCC3)C(=O)[C@H]2CC(=O)N1CCCCC1` gave NR2F2 inh 8.7.
`COC(=O)c1cc(-c2cc(F)cc(OC)c2)c(=O)n2c1CCC2` gave NR2F2 inh 0.1.
Screening CN(c1ccccc1)S(=O)(=O)c1ccc(C(=O)Nc2cccc(S(=O)(=O)N3CCOCC3)c2)cc1 returned NR2E3 ag-1 -27.9, NR2F2 inh 55.6*, GalR3 antag -5.1, Gal4-VP16 ctr 0.3 and COUP-TFII conf 42.6*.

Screening results as filed in PubChem.
